For data set [1], the species on record is Rattus norvegicus. The data set is described as follows: Biodistribution of radiolabeled compound in rat bone after 24 hr activity expressed as %ID/Organ. The class given is ADME, organism-based, Bone element. The note with it: in vivo. The gist of the method: (§1)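 Mature female Sprague-Dawley rats (180–200 g) each received the 64Cu complex diluted with saline, about 15 μCi in 150 μL. Groups were sacrificed at 5 min, 30 min, 2 h and 24 h postinjection. Organs were excised, weighed and gamma-counted. %ID/organ was calculated against a weighed, counted standard.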

The species entered for data set [2] is Rattus norvegicus. The data set is described as follows: Biodistribution of radiolabeled compound in rat muscle after 24 hr activity expressed as %ID/Organ. The class given is ADME, organism-based, Muscle tissue. The settings on record: in vivo. The gist of the method:
as §1

For data set [3], the species on record is Rattus norvegicus. The data set is described as follows: Biodistribution of radiolabeled compound in rat muscle after 5 min activity expressed as %ID/Organ. The note with it: in vivo. It counts as ADME, organism-based, Muscle tissue. In short, it runs like this: as §1
The species named for data set [4] is Rattus norvegicus. Briefly: Biodistribution of radiolabeled compound in rat muscle after 30 min activity expressed as %ID/Organ. The class given is ADME, organism-based, Muscle tissue. The settings on record: in vivo, 0.5 h. The gist of the method:
as §1

Data set [5] is filed under the species Rattus norvegicus. The data set is described as follows: Biodistribution of radiolabeled compound in rat kidney after 2 hr activity expressed as %ID/Organ. It counts as ADME, organism-based. The settings on record: in vivo. The gist of the method:
as §1

For data set [6], the species on record is Rattus norvegicus. Briefly: Biodistribution of radiolabeled compound in rat blood after 24 hr activity expressed as %ID/Organ. The class given is ADME, organism-based. The note with it: in vivo. The gist of the method:
as §1

For data set [7], the species on record is Rattus norvegicus. The data set is described as follows: Biodistribution of radiolabeled compound in rat heart after 30 min activity expressed as %ID/Organ. The class given is ADME, organism-based. The note with it: in vivo, 0.5 h. The gist of the method: as §1
The species named for data set [8] is Rattus norvegicus. The data set is described as follows: Biodistribution of radiolabeled compound in rat bone after 2 hr activity expressed as %ID/Organ. It counts as ADME, organism-based, Bone element. The settings on record: in vivo. In short, it runs like this: as §1
The species entered for data set [9] is Rattus norvegicus. Briefly: Biodistribution of radiolabeled compound in rat kidney after 30 min activity expressed as %ID/Organ. It counts as ADME, organism-based. The settings on record: in vivo, 0.5 h. In short, it runs like this: as §1
The species named for data set [10] is Rattus norvegicus. The data set is described as follows: Biodistribution of radiolabeled compound in rat kidney after 5 min activity expressed as %ID/Organ. It counts as ADME, organism-based. The settings on record: in vivo. The gist of the method: as §1
For data set [11], the species on record is Rattus norvegicus. Briefly: Biodistribution of radiolabeled compound in rat liver after 24 hr activity expressed as %ID/Organ. The class given is ADME, organism-based. The settings on record: in vivo. In short, it runs like this: as §1
For data set [12], the species on record is Rattus norvegicus. The data set is described as follows: Biodistribution of radiolabeled compound in rat brain after 24 hr activity expressed as %ID/Organ. The class given is ADME, organism-based. The note with it: in vivo. In short, it runs like this: as §1
The species entered for data set [13] is Rattus norvegicus. The data set is described as follows: Biodistribution of radiolabeled compound in rat fat after 5 min activity expressed as %ID/Organ. The class given is ADME, organism-based, Adipose tissue. The settings on record: in vivo. The gist of the method: as §1
Data set [14] is filed under the species Rattus norvegicus. The data set is described as follows: Biodistribution of radiolabeled compound in rat heart after 2 hr activity expressed as %ID/Organ. The note with it: in vivo. It counts as ADME, organism-based. In short, it runs like this: as §1
The species named for data set [15] is Rattus norvegicus. The data set is described as follows: Biodistribution of radiolabeled compound in rat heart after 5 min activity expressed as %ID/Organ. It counts as ADME, organism-based. The note with it: in vivo. The gist of the method:
as §1

Data set [16] is filed under the species Rattus norvegicus. The data set is described as follows: Biodistribution of radiolabeled compound in rat blood after 2 hr activity expressed as %ID/Organ. The class given is ADME, organism-based. The settings on record: in vivo. The gist of the method:
as §1

Data set [17] is filed under the species Rattus norvegicus. Briefly: Biodistribution of radiolabeled compound in rat brain after 2 hr activity expressed as %ID/Organ. The class given is ADME, organism-based. The note with it: in vivo. In short, it runs like this: as §1
The species named for data set [18] is Rattus norvegicus. Briefly: Biodistribution of radiolabeled compound in rat blood after 5 min activity expressed as %ID/Organ. The class given is ADME, organism-based. The note with it: in vivo. In short, it runs like this:
as §1

For data set [19], the species on record is Rattus norvegicus. The data set is described as follows: Biodistribution of radiolabeled compound in rat fat after 24 hr activity expressed as %ID/Organ. The class given is ADME, organism-based, Adipose tissue. The settings on record: in vivo. In short, it runs like this: as §1
Data set [20] is filed under the species Rattus norvegicus. Briefly: Biodistribution of radiolabeled compound in rat fat after 30 min activity expressed as %ID/Organ. The class given is ADME, organism-based, Adipose tissue. The settings on record: in vivo, 0.5 h. In short, it runs like this: as §1
The species entered for data set [21] is Rattus norvegicus. The data set is described as follows: Biodistribution of radiolabeled compound in rat lung after 30 min activity expressed as %ID/Organ. It counts as ADME, organism-based. The settings on record: in vivo, 0.5 h. In short, it runs like this: as §1
Data set [22] is filed under the species Rattus norvegicus. The data set is described as follows: Biodistribution of radiolabeled compound in rat kidney after 24 hr activity expressed as %ID/Organ. It counts as ADME, organism-based. The note with it: in vivo. In short, it runs like this: as §1
The species named for data set [23] is Rattus norvegicus. The data set is described as follows: Biodistribution of radiolabeled compound in rat muscle after 2 hr activity expressed as %ID/Organ. The class given is ADME, organism-based, Muscle tissue. The settings on record: in vivo. In short, it runs like this: as §1
For data set [24], the species on record is Rattus norvegicus. Briefly: Biodistribution of radiolabeled compound in rat bone after 5 min activity expressed as %ID/Organ. The class given is ADME, organism-based, Bone element. The note with it: in vivo. The gist of the method: as §1
Data set [25] is filed under the species Rattus norvegicus. The data set is described as follows: Biodistribution of radiolabeled compound in rat liver after 2 hr activity expressed as %ID/Organ. It counts as ADME, organism-based. The settings on record: in vivo. The gist of the method:
as §1

Data set [26] is filed under the species Rattus norvegicus. The data set is described as follows: Biodistribution of radiolabeled compound in rat brain after 30 min activity expressed as %ID/Organ. It counts as ADME, organism-based. The settings on record: in vivo, 0.5 h. In short, it runs like this: as §1
Data set [27] is filed under the species Rattus norvegicus. Briefly: Biodistribution of radiolabeled compound in rat brain after 5 min activity expressed as %ID/Organ. The note with it: in vivo. It counts as ADME, organism-based. In short, it runs like this:
as §1

Data set [28] is filed under the species Rattus norvegicus. Briefly: Biodistribution of radiolabeled compound in rat fat after 2 hr activity expressed as %ID/Organ. The class given is ADME, organism-based, Adipose tissue. The note with it: in vivo. The gist of the method:
as §1

The species named for data set [29] is Rattus norvegicus. Briefly: Biodistribution of radiolabeled compound in rat liver after 5 min activity expressed as %ID/Organ. The class given is ADME, organism-based. The settings on record: in vivo. The gist of the method: as §1
Data set [30] is filed under the species Rattus norvegicus. Briefly: Biodistribution of radiolabeled compound in rat heart after 24 hr activity expressed as %ID/Organ. The class given is ADME, organism-based. The note with it: in vivo. In short, it runs like this: as §1
The species named for data set [31] is Rattus norvegicus. The data set is described as follows: Biodistribution of radiolabeled compound in rat blood after 30 min activity expressed as %ID/Organ. The class given is ADME, organism-based. The settings on record: in vivo, 0.5 h. In short, it runs like this: as §1
The species entered for data set [32] is Rattus norvegicus. Briefly: Biodistribution of radiolabeled compound in rat bone after 30 min activity expressed as %ID/Organ. It counts as ADME, organism-based, Bone element. The settings on record: in vivo, 0.5 h. The gist of the method:
as §1

For data set [33], the species on record is Rattus norvegicus. The data set is described as follows: Biodistribution of radiolabeled compound in rat liver after 30 min activity expressed as %ID/Organ. The class given is ADME, organism-based. The settings on record: in vivo, 0.5 h. The gist of the method: as §1
Data set [34] is filed under the species Rattus norvegicus. The data set is described as follows: Biodistribution of radiolabeled compound in rat lung after 2 hr activity expressed as %ID/Organ. It counts as ADME, organism-based. The note with it: in vivo. In short, it runs like this: as §1
Data set [35] is filed under the species Rattus norvegicus. The data set is described as follows: Biodistribution of radiolabeled compound in rat lung after 24 hr activity expressed as %ID/Organ. The note with it: in vivo. The class given is ADME, organism-based. In short, it runs like this:
as §1

The species entered for data set [36] is Rattus norvegicus. Briefly: Biodistribution of radiolabeled compound in rat lung after 5 min activity expressed as %ID/Organ. The class given is ADME, organism-based. The note with it: in vivo. In short, it runs like this:
as §1

For data set [37], the species on record is Rattus norvegicus. Briefly: Biodistribution of radiolabeled compound in rat blood after 24 hr postinjection activity expressed as %ID/Organ. The class given is ADME, organism-based. The settings on record: in vivo.
For data set [38], the species on record is Rattus norvegicus. The data set is described as follows: Biodistribution of radiolabeled compound in rat liver after 24 hr postinjection activity expressed as %ID/Organ. The settings on record: in vivo. The class given is ADME, organism-based.
The species named for data set [39] is Rattus norvegicus. Briefly: Biodistribution of radiolabeled compound in rat kidney after 24 hr postinjection activity expressed as %ID/Organ. It counts as ADME, organism-based. The settings on record: in vivo.

As to Cu-CB-DO2A, the Biodistribution in the data set filed under Rattus norvegicus [1] is recorded as 0.24%; in the data set filed under Rattus norvegicus [2], 0.28%; in the data set listed under Rattus norvegicus [3], 18.27%; in the data set filed under Rattus norvegicus [4] it was 6.42%; in the data set listed under Rattus norvegicus [5], 0.44%; in the data set listed under Rattus norvegicus [6], 0.14%. Further, the Biodistribution in the data set listed under Rattus norvegicus [7] is listed as 0.067%; in the data set filed under Rattus norvegicus [8], 0.56%; in the data set listed under Rattus norvegicus [9], 1.14%; in the data set filed under Rattus norvegicus [10], 2.64%; in the data set filed under Rattus norvegicus [11], 0.39%; in the data set filed under Rattus norvegicus [12] it was 0.002%. Moreover, the Biodistribution in the data set listed under Rattus norvegicus [13] amounted to 3.99%; in the data set filed under Rattus norvegicus [14], 0.0095%; in the data set filed under Rattus norvegicus [15], 0.22%; in the data set filed under Rattus norvegicus [16], 0.32%; in the data set listed under Rattus norvegicus [17], 0.008%; in the data set filed under Rattus norvegicus [18], 13.45%. In addition, the Biodistribution turned out to be 0.12% in the data set listed under Rattus norvegicus [19]; 2.14% in the data set listed under Rattus norvegicus [20]; 0.21% in the data set filed under Rattus norvegicus [21]; 0.064% in the data set listed under Rattus norvegicus [22]; 1.39% in the data set listed under Rattus norvegicus [23]; 4.52% in the data set listed under Rattus norvegicus [24]. Further, the Biodistribution worked out at 0.93% in the data set filed under Rattus norvegicus [25]; 0.036% in the data set filed under Rattus norvegicus [26]; 0.097% in the data set filed under Rattus norvegicus [27]; 0.22% in the data set filed under Rattus norvegicus [28]; 2.47% in the data set listed under Rattus norvegicus [29]; 0.0065% in the data set listed under Rattus norvegicus [30]. The Biodistribution in the data set filed under Rattus norvegicus [31] is 3.79%; in the data set filed under Rattus norvegicus [32], 1.69%; in the data set listed under Rattus norvegicus [33], 1.47%; in the data set listed under Rattus norvegicus [34], 0.044%; in the data set listed under Rattus norvegicus [35] it was 0.019%; in the data set listed under Rattus norvegicus [36], 0.72%.
Consider Cu-CB-TE2A, for which the Biodistribution in the data set listed under Rattus norvegicus [37] was found to be 0.032%; in the data set listed under Rattus norvegicus [38] it was 0.14%; in the data set listed under Rattus norvegicus [39] it was 0.064%.
The corresponding values for Cu-DOTA are 0.58%, 1.05% and 0.54%.
Consider Cu-TETA, for which the values for the Biodistribution in the data set listed under Rattus norvegicus [37], in the data set filed under Rattus norvegicus [38] and in the data set filed under Rattus norvegicus [39] were 0.21%, 0.49% and 0.21%, respectively.

For the origin of these results see ChEMBL document CHEMBL1149099, “Comparative in vivo stability of copper-64-labeled cross-bridged and conventional tetraazamacrocyclic complexes” (J Med Chem, 2004).
